Published values of several laboratories.
Compare with care: the assays were run in different laboratories. pKi: −log10 of the molar value.
ADRA1A: Alpha-1A adrenergic receptor (ADRA1A, Homo sapiens, UniProt P35348)
Tspo: Translocator protein (Tspo, Rattus norvegicus, UniProt P16257)
PPARD: Peroxisome proliferator-activated receptor delta (PPARD, Homo sapiens, UniProt Q03181)
HRH2: Histamine H2 receptor (HRH2, Homo sapiens, UniProt P25021)

Compound	target	assay	setting	pKi
CCCCN1CCC(COC(=O)c2ccc(N)c(OCF)c2)CC1	ADRA1A	cell-free assay, radioligand		< 5.00
O[C@@H]1[C@H](O)[C@@H]2C[C@@H]2[C@H]1n1cnc2c(NCc3cccc(Cl)c3)ncnc21	Tspo	ligand displacement, radioligand		< 5.00
Oc1cccc(Nc2nc(-c3ccc(F)cc3F)cs2)c1	Kappa-type opioid receptor (Oprk1, Rattus norvegicus, UniProt P34975)	cell-free assay, radioligand		5.66
CNC(=O)[C@@]12C[C@@H]1[C@@H](n1ccc3c(NC)ncnc31)[C@H](O)[C@@H]2O	Tspo	ligand displacement, radioligand		< 5.00
Cc1c(C)c2c(c(C)c1O)CCC(C)(COc1ccc(CC3SC(=O)NC3=O)cc1)O2 (stereo not shown)	PPARD	cell-free assay		4.58
CNC(=O)[C@@]12C[C@@H]1[C@@H](n1cnc3c(NC)nc(C#Cc4ccccc4Cl)nc31)[C@H](O)[C@@H]2O	Tspo	ligand displacement, radioligand		< 5.00
CC[C@H](NC(=O)[C@H](CS(=O)(=O)CC1CC1)N[C@@H](c1ccc(F)cc1)C(F)(F)F)C(=O)C(=O)NC1CC1	Cathepsin S (CTSS, Homo sapiens, UniProt P25774)	enzyme activity, inhibitor, fluorescence	with preincubation	9.89
CC[Si](C#Cc1ccc2c(c1)C=C([N+](=O)[O-])C(C(F)(F)F)O2)(CC)CC (stereo not shown)	Tspo	cell-free assay, radioligand		6.30
CNc1nc2cc(OCCCCN3CCC(c4cccc(Cl)c4Cl)CC3)ccc2s1	HRH2	ligand displacement, radioligand		6.48
O=C1c2ccccc2CCN1CCCCN1CCN(c2ccccn2)CC1	ADRA1A	ligand displacement, radioligand		6.26
CCc1nc2cc(OCCCCN3CCC(c4cccc(Cl)c4Cl)CC3)ccc2s1	HRH2	ligand displacement, radioligand		5.68
COc1ccccc1N1CCN(CCCCN2CCc3ccccc3C2=O)CC1	ADRA1A	ligand displacement, radioligand		7.95
CNc1nc(C#Cc2ccc(Cl)s2)nc2c1ncn2[C@H]1[C@H](O)[C@H](O)[C@]2(C(=O)OCCC3CCCCC3)C[C@H]12	Tspo	ligand displacement, radioligand		< 5.00
CC1(C)C=Cc2c(cc3oc(-c4ccccc4)c(O)c(=O)c3c2O)O1	PPARD	ligand displacement, TR-FRET		5.89
CCNc1nc(C#Cc2ccccc2)nc2c1ncn2[C@H]1[C@H](O)[C@H](O)[C@@H]2C[C@@H]21	Tspo	ligand displacement, radioligand		< 5.00
C[C@H]1Oc2cc(cnc2N)-c2c(nn(C)c2C#N)CN(C)C(=O)c2ccc(F)cc21	Focal adhesion kinase 1 (PTK2, Homo sapiens, UniProt Q05397)	cell-free assay	lysate	7.99
